Data from ChEMBL document CHEMBL1128454, “Cyclization-activated prodrugs: N-(substituted 2-hydroxyphenyl and 2-hydroxypropyl)carbamates based on ring-opened derivatives of active benzoxazolones and oxazolidinones as mutual prodrugs of acetaminophen” (J Med Chem, 1995).

Experiments:
[1] = Compound was evaluated for pKa; type: physicochemical
Summary of the method: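 Apparent kinetic pKa obtained by fitting the pH-rate profile (log kobsd vs pH, UV-monitored hydrolysis in NaOH and carbonate, borax, Tris or phosphate buffers) to a rate law combining the pH-independent constant with the acid dissociation constant of the prodrug hydroxyl.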

[2] = Compound was evaluated for its hydrolysis half life obtained from the relation Kobs was measured in a pH 7.4 phosphate buffer at 37 degree C (micro = 0.5 M ).; type: ADME; settings: for half-life: phosphate buffer
Summary of the method: (§1)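 Prodrug hydrolysed in pH 7.40 phosphate buffer at 37 °C (some runs at 25 °C) and monitored by UV spectrophotometry until product formation, about 10 half-lives. First-order kobsd from ln(OD) vs time, with pH checked before and after. Half-life taken as 0.693/kobsd.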

[3] = Compound was evaluated for its rate constant (Kp) which are average values of Kobs measured in the pH range 10-11 at 25 degree C (micro = 0.5 M ).; type: ADME
Summary of the method: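 Spectrophotometric hydrolysis in aqueous NaOH or carbonate/borax buffers, 25 °C, ionic strength 0.5 M. kp is the average of kobsd values measured over pH 10-11 (the pH-independent plateau). kobsd came from first-order ln(OD) vs time plots. Error in each rate constant about ±3%.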

[4] = its hydrolysis half life in rat plasma (pH 7.4); type: ADME, organism-based
Summary of the method: (§2)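 Prodrug in acetonitrile or dioxane added to 0.05 M phosphate buffer pH 7.40 containing 80% human or rat plasma, about 0.04 mg/mL initial, at 37 or 25 °C. Aliquots quenched and deproteinized with 0.05 M methanolic HCl, centrifuged, then analysed by reversed-phase HPLC with diode-array detection. First-order constants from ln plots of drug or prodrug concentration vs time.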

[5] = its hydrolysis half life in phosphate buffer (pH 7.4); type: ADME; summary of the method: as §1
[6] = its hydrolysis half life in human plasma (pH 7.4); type: ADME, organism-based; summary of the method: as §2
[7] = its bimolecular rate constant (KOH) at 25 degree C (m = 0.5); type: ADME
Summary of the method: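 Hydrolysis followed by UV spectrophotometry in aqueous NaOH or buffer (carbonate, borax, Tris, phosphate) at 25 °C, ionic strength 0.5 M. Second-order constant kOH taken from the linear plot of kobsd vs [OH-] over the pH-dependent region. kobsd came from ln(OD) vs time plots. pH in the cell was read before and after reaction.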

| Compound | pKa [1] | half-life [2] [min] | Kp [3] [s⁻¹] | also measured |
| --- | --- | --- | --- | --- |
| COC(=O)Nc1cc(Cl)ccc1O | 15.5 | 105000 | 1.05e-06 | – |
| CC(=O)Nc1ccc(OC(=O)NCC(O)COc2cc(C)cc(C)c2)cc1 (configuration not stated) | – | – | – | half-life ([4]; read-out: T1/2): 62 min; half-life [5]: 416 min; half-life ([6]; read-out: T1/2): 45 min |
| CC(=O)Nc1ccc(OC(=O)Nc2cc(Cl)ccc2O)cc1 | 9.49 | 0.118 | 0.205 | half-life [4]: 0.833 min; half-life [5]: 0.118 min; half-life [6]: 1.1 min |
| O=C(Nc1cc(Cl)ccc1O)Oc1ccccc1 | 10 | 0.2 | 0.169 | – |
| COc1ccccc1OCC(CNC(=O)Oc1ccc(NC(C)=O)cc1)OC (configuration not stated) | – | – | – | half-life ([4]; read-out: T1/2): 153 min; half-life [5]: 502 min; half-life ([6]; read-out: T1/2): 134 min |
| Cl.Nc1ccc(OC(=O)Nc2cc(Cl)ccc2O)cc1 | 10.4 | 0.383 | 0.0806 | – |
| CC(=O)Nc1ccc(OC(=O)Nc2cc(C(=O)c3ccccc3)ccc2O)cc1 | 9.49 | 0.233 | 0.0221 | half-life ([4]; read-out: T1/2): 2.9 min; half-life [5]: 0.233 min; half-life ([6]; read-out: T1/2): 10.2 min |
| O=C(Nc1cc(Cl)ccc1O)Oc1cccc(Cl)c1 | 9.02 | 0.0634 | 0.503 | – |
| COc1ccccc1OCC(O)CNC(=O)Oc1ccc(NC(C)=O)cc1 (configuration not stated) | – | – | – | half-life ([4]; read-out: T1/2): 58 min; half-life [5]: 371 min; KOH [7]: 10.5 M⁻¹ s⁻¹; half-life ([6]; read-out: T1/2): 59 min |
| CNC(=O)Oc1ccc(NC(C)=O)cc1 | – | – | – | KOH [7]: 11.5 M⁻¹ s⁻¹ |
| O=C(Nc1cc(Cl)ccc1O)OCC(F)(F)F | 12.4 | 2.58 | 0.014 | – |
| C#CCOC(=O)Nc1cc(Cl)ccc1O | 13.6 | – | 0.00025 | T1/2 ([2]; buffer): 108 min |
| O=C(Nc1cc(Cl)ccc1O)Oc1cccc(C(F)(F)F)c1 | 8.97 | 0.0518 | 0.7 | – |
| CCOC(=O)Nc1cc(Cl)ccc1O | 16 | 418000 | 8.63e-07 | – |
| COc1ccc(Cl)cc1NC(=O)Oc1ccc(NC(C)=O)cc1 | – | – | – | KOH [7]: 510 M⁻¹ s⁻¹ |
| CC(=O)Nc1ccc(OC(=O)Nc2ccc(C(=O)c3ccccc3)cc2O)cc1 | 9.49 | 0.0965 | 0.119 | half-life [4]: 0.233 min; half-life [5]: 0.097 min; half-life [6]: 1 min |
| COc1ccc(OC(=O)Nc2cc(Cl)ccc2O)cc1 | 10.2 | 0.37 | 0.0976 | – |
| O=C(Nc1cc(Cl)ccc1O)OCCCl | 14.3 | – | 2.75e-06 | – |
| CC(=O)Nc1cccc(OC(=O)Nc2cc(Cl)ccc2O)c1 | 9.38 | 0.125 | 0.279 | – |
| O=C(Nc1cc(Cl)ccc1O)OCC(Cl)(Cl)Cl | 12.7 | 276000 | 1.14 | half-life ([4]; read-out: T1/2): 7.5 min; half-life ([6]; read-out: T1/2): 10.1 min |
| O=C(Nc1cc(Cl)ccc1O)OCC(Cl)Cl | 13.2 | 42.5 | 0.000806 | half-life ([4]; read-out: T1/2): 53.8 min; half-life ([6]; read-out: T1/2): 105 min |
| CC(C)(C)OC(=O)Nc1ccc(OC(=O)Nc2cc(Cl)ccc2O)cc1 | 9.8 | 0.187 | 0.184 | – |
| CC#CCOC(=O)Nc1cc(Cl)ccc1O | 14.2 | – | 5.93e-06 | – |
